# Measured values as given in ChEMBL document CHEMBL5108074 (J Med Chem, 2022).
# Tests used:
# Coagulation factor XI = Coagulation factor XI (Homo sapiens, UniProt P03951); experiment: Inhibition of human factor 11a preincubated for 5 mins followed by substrate addition by fluorometer analysis
# In short: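 Enzyme from the selectivity panel of serine proteases, typically purified from human plasma. The inhibitor was preincubated with the enzyme for 5 min before a protease-specific fluorogenic substrate was added. Substrate cleavage was followed kinetically. IC50 came from a four-parameter logistic fit to the normalized rate of fluorescence increase.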
# Tryptase = Tryptase (Homo sapiens, UniProt Q9BZJ3+Q15661+Q9NRR2); experiment: Inhibition of human tryptase preincubated for 5 mins followed by substrate addition by fluorometer analysis; format: protein assay
# In short: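 Human proteases, typically purified from plasma, preincubated with compound for 5 min. A protease-specific fluorogenic substrate was then added and cleavage followed kinetically on a fluorometer. IC50 from a four-parameter logistic fit to the normalized rate of fluorescence increase.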
# [1] = Thermodynamic solubility of the compound in FaSSIF at 1 mg/ml at pH 6.5 measured after 4 hrs; format: physicochemical; conditions: simulated gi fluid, pH 6.5, 4 h
# In short: (§1)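 Compound (nominal 1 or 100 mg/mL as free base) added to biorelevant medium preheated to 37 °C: FaSSGF at pH 1.6 or FaSSIF at pH 6.5. Vortexed, then shaken 4 h at 37 °C (~500 rpm). Centrifuged at 15000g for 10 min at 37 °C. Supernatant diluted and quantified against calibration standards. Crystalline material used where stated.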
# [2] = Thermodynamic solubility of the compound in FaSSGF at 1 mg/ml at pH 1.6 measured after 4 hrs; format: physicochemical; conditions: buffer, pH 1.6, 4 h; in short: as §1
# [3] = Metabolic stability in human liver microsomes assessed as intrinsic clearance per mg of protein measured upto 60 mins in presence of NADPH regenerating system by LC-MS/MS analysis; format: ADME, Microsome; conditions: microsomes, 1 h
# [4] = biological target: Tissue-type plasminogen activator (Homo sapiens, UniProt P00750); experiment: Inhibition of human tissue plasminogen activator preincubated for 5 mins followed by substrate addition by fluorometer analysis
# Sequence of Tissue-type plasminogen activator (P00750 whole entry): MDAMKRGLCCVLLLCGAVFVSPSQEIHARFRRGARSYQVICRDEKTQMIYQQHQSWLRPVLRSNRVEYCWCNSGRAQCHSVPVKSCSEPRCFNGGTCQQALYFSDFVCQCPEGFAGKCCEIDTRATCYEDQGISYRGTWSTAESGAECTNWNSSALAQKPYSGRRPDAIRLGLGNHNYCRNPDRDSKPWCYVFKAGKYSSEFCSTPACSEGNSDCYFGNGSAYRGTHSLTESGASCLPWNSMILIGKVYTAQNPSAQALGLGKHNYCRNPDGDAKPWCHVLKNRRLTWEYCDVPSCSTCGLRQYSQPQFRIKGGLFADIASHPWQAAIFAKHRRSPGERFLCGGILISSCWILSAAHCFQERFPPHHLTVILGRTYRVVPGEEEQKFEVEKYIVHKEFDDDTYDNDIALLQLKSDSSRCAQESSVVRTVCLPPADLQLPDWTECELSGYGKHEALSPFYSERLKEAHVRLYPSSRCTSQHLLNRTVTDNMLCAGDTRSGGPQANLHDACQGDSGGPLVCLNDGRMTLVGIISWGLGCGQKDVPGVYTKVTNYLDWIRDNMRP
# In short: (§2)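 Each protease (commercial, typically purified from human plasma) was preincubated with inhibitor for 5 min, then a fluorogenic substrate specific to that enzyme was added. Cleavage was followed kinetically by fluorometry. IC50 came from a four-parameter logistic fit to the normalized rate of fluorescence increase.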
# Renin = Renin (Homo sapiens, UniProt P00797); experiment: Inhibition of human renin preincubated for 5 mins followed by substrate addition by fluorometer analysis
# Sequence of Renin (P00797 whole entry): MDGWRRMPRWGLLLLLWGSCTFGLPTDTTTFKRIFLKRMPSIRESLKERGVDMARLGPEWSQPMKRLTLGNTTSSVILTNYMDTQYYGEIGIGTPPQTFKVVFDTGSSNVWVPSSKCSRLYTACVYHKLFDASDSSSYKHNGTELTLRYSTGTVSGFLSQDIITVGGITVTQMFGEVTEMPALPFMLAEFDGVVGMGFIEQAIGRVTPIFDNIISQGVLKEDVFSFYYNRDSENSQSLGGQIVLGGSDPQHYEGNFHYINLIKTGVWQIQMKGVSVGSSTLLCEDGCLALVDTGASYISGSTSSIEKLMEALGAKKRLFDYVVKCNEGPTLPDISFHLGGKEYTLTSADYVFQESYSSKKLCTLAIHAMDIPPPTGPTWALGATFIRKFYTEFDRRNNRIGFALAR
# Cytochrome P450 3A4 = Cytochrome P450 3A4 (Homo sapiens, UniProt P08684); experiment: Inhibition of CYP3A4 in human liver microsomes assessed as reduction in 6beta-hydroxymidazolam metabolite formation using midazolam as substrate incubated for 30 mins in presence of NADPH by LC-MS/MS analysis; format: ADME, Microsome
# Sequence of Cytochrome P450 3A4 (P08684 whole entry): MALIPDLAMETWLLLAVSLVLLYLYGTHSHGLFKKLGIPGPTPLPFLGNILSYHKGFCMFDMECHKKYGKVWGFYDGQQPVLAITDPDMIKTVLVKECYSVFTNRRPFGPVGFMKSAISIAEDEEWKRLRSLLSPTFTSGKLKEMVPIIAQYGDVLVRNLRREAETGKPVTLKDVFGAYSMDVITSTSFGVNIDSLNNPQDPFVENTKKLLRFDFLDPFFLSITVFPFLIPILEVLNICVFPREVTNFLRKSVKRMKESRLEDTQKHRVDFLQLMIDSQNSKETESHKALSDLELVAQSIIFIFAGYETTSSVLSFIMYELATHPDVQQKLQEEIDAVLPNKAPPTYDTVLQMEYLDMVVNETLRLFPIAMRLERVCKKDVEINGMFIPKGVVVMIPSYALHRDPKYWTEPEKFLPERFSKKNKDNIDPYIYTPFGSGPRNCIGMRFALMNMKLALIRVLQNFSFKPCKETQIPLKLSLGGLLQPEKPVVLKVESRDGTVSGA
# [5] = Thermodynamic solubility of the compound in FaSSGF at 100 mg/ml at pH 1.6 measured after 4 hrs; conditions: pH 1.6, 4 h
# [6] = biological target: Voltage-gated inwardly rectifying potassium channel KCNH2 (Homo sapiens, UniProt Q12809); experiment: Inhibition of hERG expressed in CHO cells by whole cell patch clamp assay; format: toxicity, cell-based
# Sequence of Voltage-gated inwardly rectifying potassium channel KCNH2 (Q12809 whole entry): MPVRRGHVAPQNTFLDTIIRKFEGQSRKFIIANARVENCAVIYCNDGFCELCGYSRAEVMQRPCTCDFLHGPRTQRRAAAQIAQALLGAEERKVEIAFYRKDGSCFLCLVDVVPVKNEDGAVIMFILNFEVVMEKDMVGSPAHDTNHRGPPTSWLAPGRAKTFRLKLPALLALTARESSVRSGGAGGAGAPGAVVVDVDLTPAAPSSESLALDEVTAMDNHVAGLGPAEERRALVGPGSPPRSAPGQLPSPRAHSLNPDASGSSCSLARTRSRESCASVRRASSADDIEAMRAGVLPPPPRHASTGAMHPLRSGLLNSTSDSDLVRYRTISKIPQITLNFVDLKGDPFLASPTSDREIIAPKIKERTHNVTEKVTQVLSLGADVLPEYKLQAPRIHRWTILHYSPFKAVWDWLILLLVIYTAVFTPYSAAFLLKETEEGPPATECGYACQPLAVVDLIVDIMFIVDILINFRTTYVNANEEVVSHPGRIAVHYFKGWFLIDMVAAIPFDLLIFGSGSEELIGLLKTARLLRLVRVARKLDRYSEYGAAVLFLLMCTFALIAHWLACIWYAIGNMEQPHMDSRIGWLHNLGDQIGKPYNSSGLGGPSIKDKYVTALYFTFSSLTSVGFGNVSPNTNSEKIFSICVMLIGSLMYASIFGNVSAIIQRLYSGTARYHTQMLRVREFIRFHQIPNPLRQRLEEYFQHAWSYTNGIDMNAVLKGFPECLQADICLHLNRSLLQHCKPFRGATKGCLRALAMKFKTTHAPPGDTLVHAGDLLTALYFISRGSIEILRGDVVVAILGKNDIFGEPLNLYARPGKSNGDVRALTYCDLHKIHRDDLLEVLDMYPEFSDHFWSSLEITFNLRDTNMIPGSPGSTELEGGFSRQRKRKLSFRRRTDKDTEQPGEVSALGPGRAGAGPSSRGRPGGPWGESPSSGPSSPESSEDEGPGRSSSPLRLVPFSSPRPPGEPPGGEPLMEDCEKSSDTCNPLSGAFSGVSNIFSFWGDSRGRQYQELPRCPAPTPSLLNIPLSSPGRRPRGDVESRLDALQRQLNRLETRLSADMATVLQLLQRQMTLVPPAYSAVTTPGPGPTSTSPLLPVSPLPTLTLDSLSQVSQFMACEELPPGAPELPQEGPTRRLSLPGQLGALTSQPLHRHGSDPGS
# In short: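 hERG K+ current recorded by automated whole-cell patch clamp in CHO cells stably expressing hERG. Concentrations tested up to a maximum of 33 μM.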
# Cathepsin G = Cathepsin G (Homo sapiens, UniProt P08311); experiment: Inhibition of human Cathepsin G preincubated for 5 mins followed by substrate addition by fluorometer analysis; in short: as §2
# [7] = Clearance in Sprague-Dawley rat assessed as liver blood flow at 1 mg/kg, iv measured upto 24 hrs by LC-MS analysis; format: ADME, organism-based; conditions: in vivo
# In short: (§3)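 Male Sprague-Dawley rats, two per route, single dose. IV: 1 mg/kg given as 1 mL/kg of a nominal 1 mg/mL formulation in vehicle. PO: 10 mg/kg given as 5 mL/kg of a 2 mg/mL formulation. PK parameters from noncompartmental analysis. Clearance expressed relative to rat liver blood flow of 80 mL/min/kg.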
# Cathepsin D = Cathepsin D (Homo sapiens, UniProt P07339); experiment: Inhibition of human Cathepsin D preincubated for 5 mins followed by substrate addition by fluorometer analysis
# Sequence of Cathepsin D (P07339 65-162 limits assumed): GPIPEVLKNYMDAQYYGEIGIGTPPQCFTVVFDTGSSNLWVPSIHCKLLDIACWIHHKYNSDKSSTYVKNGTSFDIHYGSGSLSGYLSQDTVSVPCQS
# Sequence of Cathepsin D (P07339 169-412 limits assumed): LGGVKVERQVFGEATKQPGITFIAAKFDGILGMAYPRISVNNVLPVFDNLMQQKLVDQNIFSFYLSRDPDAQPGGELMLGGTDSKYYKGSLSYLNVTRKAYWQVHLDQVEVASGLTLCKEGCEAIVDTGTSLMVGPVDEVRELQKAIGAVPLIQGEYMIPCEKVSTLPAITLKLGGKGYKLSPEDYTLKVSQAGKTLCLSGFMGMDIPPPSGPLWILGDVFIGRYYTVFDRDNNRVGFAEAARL
# Cytochrome P450 2D6 = Cytochrome P450 2D6 (Homo sapiens, UniProt P10635); experiment: Inhibition of CYP2D6 in human liver microsomes assessed as reduction in dextrorphan metabolite formation incubated for 30 mins in presence of NADPH by LC-MS/MS analysis; format: ADME, Microsome
# [8] = Oral bioavailability in Sprague-Dawley rat at 10 mg/kg measured upto 24 hrs by LC-MS analysis; format: ADME, organism-based; conditions: in vivo; in short: as §3
# Cytochrome P450 2B6 = Cytochrome P450 2B6 (Homo sapiens, UniProt P20813); experiment: Inhibition of CYP2B6 in human liver microsomes assessed as reduction in hydroxybupropion metabolite formation incubated for 30 mins in presence of NADPH by LC-MS/MS analysis; format: ADME, Microsome
# Sequence of Cytochrome P450 2B6 (P20813 whole entry): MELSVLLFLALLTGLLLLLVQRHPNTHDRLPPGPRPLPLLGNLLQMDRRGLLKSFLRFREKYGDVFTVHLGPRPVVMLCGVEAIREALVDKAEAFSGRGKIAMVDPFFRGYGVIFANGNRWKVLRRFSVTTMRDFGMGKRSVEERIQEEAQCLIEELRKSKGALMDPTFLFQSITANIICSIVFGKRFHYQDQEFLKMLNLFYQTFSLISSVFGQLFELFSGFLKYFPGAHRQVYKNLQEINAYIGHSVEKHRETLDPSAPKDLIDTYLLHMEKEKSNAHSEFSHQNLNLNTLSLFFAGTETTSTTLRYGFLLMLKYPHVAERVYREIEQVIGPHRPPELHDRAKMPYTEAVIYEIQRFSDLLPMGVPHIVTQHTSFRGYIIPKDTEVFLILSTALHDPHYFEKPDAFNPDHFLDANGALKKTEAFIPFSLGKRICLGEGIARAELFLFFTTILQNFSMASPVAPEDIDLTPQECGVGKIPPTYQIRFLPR
# [9] = Half life in Beagle dog at 1 mg/kg, po and 1 mg/kg, iv measured upto 24 hrs by LC-MS analysis; format: ADME, organism-based, Canis lupus familiaris; conditions: in vivo
# [10] = Thermodynamic solubility of the compound in FaSSIF at 1 mg/ml at pH 6.5 using crystalline form of sample measured after 4 hrs; format: physicochemical; conditions: simulated gi fluid, pH 6.5, 4 h; in short: as §1
# Cytochrome P450 2C9 = Cytochrome P450 2C9 (Homo sapiens, UniProt P11712); experiment: Inhibition of CYP2C9 in human liver microsomes assessed as reduction in 4 hydroxy-diclofenac metabolite formation incubated for 30 mins in presence of NADPH by LC-MS/MS analysis; format: ADME, Microsome
# [11] = Oral bioavailability in Beagle dog at 1 mg/kg measured upto 24 hrs by LC-MS analysis; format: ADME, organism-based, Canis lupus familiaris; conditions: in vivo
# Plasminogen = Plasminogen (Homo sapiens, UniProt P00747); experiment: Inhibition of human plasmin preincubated for 5 mins followed by substrate addition by fluorometer analysis; in short: as §2
# Sequence of Plasminogen (P00747 97-580 limits assumed): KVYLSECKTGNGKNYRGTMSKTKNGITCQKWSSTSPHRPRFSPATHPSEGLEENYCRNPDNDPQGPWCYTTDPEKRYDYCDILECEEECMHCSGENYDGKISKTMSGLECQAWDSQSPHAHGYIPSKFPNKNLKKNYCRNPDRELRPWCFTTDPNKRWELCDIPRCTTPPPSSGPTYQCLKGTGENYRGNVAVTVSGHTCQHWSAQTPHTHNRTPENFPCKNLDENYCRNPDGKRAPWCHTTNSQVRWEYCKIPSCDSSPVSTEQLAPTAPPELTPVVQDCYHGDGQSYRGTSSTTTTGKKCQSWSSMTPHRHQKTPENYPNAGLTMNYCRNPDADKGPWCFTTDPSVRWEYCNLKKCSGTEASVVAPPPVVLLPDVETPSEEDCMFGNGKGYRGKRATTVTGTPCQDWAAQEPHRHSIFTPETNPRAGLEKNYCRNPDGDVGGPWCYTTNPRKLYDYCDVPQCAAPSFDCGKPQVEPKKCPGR
# Sequence of Plasminogen (P00747 581-810 limits assumed): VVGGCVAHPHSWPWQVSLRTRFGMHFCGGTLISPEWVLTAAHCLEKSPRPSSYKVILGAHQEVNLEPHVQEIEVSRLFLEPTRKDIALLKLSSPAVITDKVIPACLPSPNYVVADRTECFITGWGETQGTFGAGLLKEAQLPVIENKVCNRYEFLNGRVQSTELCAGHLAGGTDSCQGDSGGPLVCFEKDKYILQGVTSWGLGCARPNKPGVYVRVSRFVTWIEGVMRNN
# [12] = Genotoxicity in Salmonella typhimurium by non-GLP bacterial mutagenicity Ames test; format: toxicity; conditions: salmonella enterica subsp. enterica serovar typhimurium
# [13] = Clearance in Beagle dog blood at 1 mg/kg, iv measured upto 24 hrs by LC-MS analysis; format: ADME, organism-based, Canis lupus familiaris; conditions: whole blood
# Prothrombin = Prothrombin (Homo sapiens, UniProt P00734); experiment: Inhibition of human thrombin preincubated for 5 mins followed by substrate addition by fluorometer analysis; in short: as §2
# [14] = Half life in Sprague-Dawley rat at 10 mg/kg, po and 1 mg/kg, iv measured upto 24 hrs by LC-MS analysis; format: ADME, organism-based; conditions: in vivo; in short: as §3
# Cytochrome P450 2C8 = Cytochrome P450 2C8 (Homo sapiens, UniProt P10632); experiment: Inhibition of CYP2C8 in human liver microsomes assessed as reduction in 6 alpha-hydroxypaclitaxel metabolite formation incubated for 30 mins in presence of NADPH by LC-MS/MS analysis; format: ADME, Microsome
# [15] = Clearance in Sprague-Dawley rat blood at 1 mg/kg, iv measured upto 24 hrs by LC-MS analysis; format: ADME, organism-based; conditions: whole blood; in short: as §3
# Beta-secretase 1 = Beta-secretase 1 (Homo sapiens, UniProt P56817); experiment: Inhibition of human beta-secretase 1 preincubated for 5 mins followed by substrate addition by fluorometer analysis
# Sequence of Beta-secretase 1 (P56817 whole entry): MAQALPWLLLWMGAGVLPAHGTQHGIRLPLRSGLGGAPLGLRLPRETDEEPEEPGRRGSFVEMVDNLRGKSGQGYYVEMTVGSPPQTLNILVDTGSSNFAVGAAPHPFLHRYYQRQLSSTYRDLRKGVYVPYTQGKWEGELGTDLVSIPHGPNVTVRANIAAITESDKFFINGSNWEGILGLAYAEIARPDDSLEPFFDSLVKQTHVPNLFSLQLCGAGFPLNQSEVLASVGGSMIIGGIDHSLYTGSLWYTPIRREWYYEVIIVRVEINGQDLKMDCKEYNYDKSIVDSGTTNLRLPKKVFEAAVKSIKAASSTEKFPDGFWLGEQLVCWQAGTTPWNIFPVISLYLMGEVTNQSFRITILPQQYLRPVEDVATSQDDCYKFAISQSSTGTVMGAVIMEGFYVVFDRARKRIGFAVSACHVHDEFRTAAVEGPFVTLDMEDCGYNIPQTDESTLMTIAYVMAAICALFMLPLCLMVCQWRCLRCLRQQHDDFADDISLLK
# [16] = Clearance in Beagle dog assessed as liver blood flow at 1 mg/kg, iv measured upto 24 hrs by LC-MS analysis; format: ADME, organism-based, Canis lupus familiaris; conditions: in vivo
# Kallikrein-1 = Kallikrein-1 (Homo sapiens, UniProt P06870); experiment: Inhibition of human KLK1 preincubated for 5 mins followed by substrate addition by fluorometer analysis
# Sequence of Kallikrein-1 (P06870 whole entry): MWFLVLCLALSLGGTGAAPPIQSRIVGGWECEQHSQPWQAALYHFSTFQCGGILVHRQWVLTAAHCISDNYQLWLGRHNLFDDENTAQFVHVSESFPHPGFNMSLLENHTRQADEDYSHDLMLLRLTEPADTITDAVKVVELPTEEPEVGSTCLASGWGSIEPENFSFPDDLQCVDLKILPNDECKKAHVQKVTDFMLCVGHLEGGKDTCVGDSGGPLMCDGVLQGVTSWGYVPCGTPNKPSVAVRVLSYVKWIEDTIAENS
# [17] = Apparent permeability of the compound across apical side to basolateral side in human Caco-2 cells incubated for 1 hr by LC-MS/MS analysis; conditions: caco-2, 1 h
smiles,measurement,setting,value
COCc1nn(Cc2ccc(Cn3ccccc3=O)cc2)cc1C(=O)NCc1nccc(OC)c1F [SEBETRALSTAT],IC50,Coagulation factor XI,> 40 µM
same,IC50,Tryptase,> 10 µM
same,Therm_solubility,[1],220 µg/mL
same,Therm_solubility,[2],> 1000 µg/mL
same,microsomal intrinsic clearance,[3],14 µL/min
same,IC50,[4],> 10 µM
same,IC50,Renin,> 10 µM
same,IC50,Cytochrome P450 3A4,> 25 µM
same,Therm_solubility,[5],11000 µg/mL
same,IC50,[6],> 33 µM
same,IC50,Cathepsin G,> 10 µM
same,LBF,[7],26%
same,IC50,Cathepsin D,> 10 µM
same,IC50,Cytochrome P450 2D6,> 25 µM
same,F,[8],82%
same,IC50,Cytochrome P450 2B6,> 25 µM
same,t1/2,[9],1 h
same,Therm_solubility,[10],110 µg/mL
same,IC50,Cytochrome P450 2C9,> 25 µM
same,F,[11],34%
same,IC50,Plasminogen,> 40 µM
same,Activity,[12],Non-Toxic
same,clearance,[13],10.9 mL/min/kg
same,IC50,Prothrombin,> 40 µM
same,t1/2,[14],1 h
same,IC50,Cytochrome P450 2C8,> 25 µM
same,clearance,[15],20.9 mL/min/kg
same,IC50,Beta-secretase 1,> 10 µM
same,LBF,[16],33%
same,IC50,Kallikrein-1,> 40 µM
same,Papp,[17],9 10^-6 cm/s
